DENV2 CPE = DENV2-induced cell death inhibition | DENV2-infected cells, cytopathic effect rescue, plate reader | CPE inhibition, % at 9.99 µM | 1.7% of 350,000 active | AID 651640; in the data active means CPE inhibition above about 20%, passing the limit was not always enough; inconclusive means no clear call, values can overlap the other calls; tested in BHK-21 cells;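 further: 0% = median of neutral control wells and 100% = median of positive control wells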
E-sel inducer = E-selectin induction on HUVECs; P16581; HUVEC E-selectin immunofluorescence imaging; normalized: neutral wells 0, TNF-alpha wells 100; activation, % at 7.58 µM; 0.37% of 260,000 active; AID 686992;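 active means mean E-selectin-positive cell signal at least 10% of the positive control, reached in at least 60% of replicates, without over 20% cell loss; inconclusive means no rule given, readout overlaps actives, possibly toxicity-flagged; inactive means the rest, including those meeting only one limit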
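System: HUVEC / Compound: single concentration / Signal: immunofluorescence imaging / Read-out: percent E-selectin-positive cells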
FGF22 binding = FGF22 (human) thermal shift binding; 1.5% of 340,000 active; activity (Tm shift, normalised), % at 9.99 µM; recombinant FGF22 thermal shift, SYPRO orange fluorescence; percent of sucrose octasulfate shift, DMSO zero; AID 651658;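 active means mean Tm shift, scaled 0 neutral to 100 positive control, at about 1.3% or above, every replicate too, limit read from the data; inconclusive means no clear call, values can overlap the other calls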
Target sequence (Q9HCT0 whole entry, looked up): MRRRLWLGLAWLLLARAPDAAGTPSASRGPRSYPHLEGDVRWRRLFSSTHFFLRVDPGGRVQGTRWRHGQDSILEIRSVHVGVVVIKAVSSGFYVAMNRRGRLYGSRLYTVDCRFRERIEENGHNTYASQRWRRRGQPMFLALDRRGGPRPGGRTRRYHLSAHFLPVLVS
ERAP1 inh = inhibitors of human ERAP1 aminopeptidase; Q9NZ08; recombinant ERAP1, Leu-AMC fluorescence, 60 min; inhibition, % at 10.7 µM; 0.15% of 340,000 active;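 active means mean replicate inhibition of at least 30%, or all replicates individually reaching that 30% level; inactive means mean below 30% and not every replicate reaching it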;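 further: 0% = neutral control wells and 100% = L-leucinethiol positive control wells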
F508del corr = correctors of CFTR F508del function in bronchial epithelial cells. activity (quench increase), % at 7.58 µM. CFBE cells, YFP halide quenching; stimulated with forskolin plus potentiator P3; % fluorescence drop versus neutral controls. 0.36% of 350,000 active;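 active means mean added fluorescence quench of at least 8% versus neutral control, with both replicates also reaching 8%; inconclusive means only one of the mean or replicate conditions met; inactive means mean below 8% and not both replicates reaching 8%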;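 further: cells transiently co-express mutant CFTR-F508del with the halide-sensitive YFP; corrector assay measuring rescue of mutant channel to the surface after 24 h compound exposure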
Starred values were filed as active, the others as inactive; ? = inconclusive; . = no result shown; ! = repeats disagree. Shown are actives, neighbours in structure and some others; about 3.7% of the full set was active somewhere.

SMILES | DENV2 CPE | E-sel inducer | FGF22 binding | ERAP1 inh | F508del corr
COc1ccc(CN(C)C[C@@H]2OCCCC[C@@H](C)Oc3ccc(NC(=O)NC4CCCCC4)cc3C(=O)N([C@@H](C)CO)C[C@H]2C)cc1 | 6 | 0 | 0 | -1 | 3
C[N+]1(CC2COC3(CCCCC3)O2)CCCCC1 (stereo unspecified) | 6 | 1 | 41 | 54* | -1
Cc1ccc2c(c1)S/C(=C\c1cccc[n+]1C)N2CCO | 4 | 0 | 0 | 21 | 1
CCCNC(=O)N1C[C@H](C)[C@H](OC)CN(C)C(=O)c2cc(NC(=O)CCC)ccc2OC[C@H]1C | 11 | 0 | 0 | 0 | 1
CCOc1ccc(CN2CCN(Cc3nc(C(C)C)cs3)CC2CCO)cc1 (stereo unspecified) | 1 | . | 43* | 5 | .
COc1cccc(CN2CCNC(=O)C2CC(=O)NC2Cc3ccccc3C2)c1 (stereo unspecified) | 2 | . | 1 | 3 | -1
COc1ccc(C(=O)OCC(=O)N2C(C)CCCC2C)cc1S(=O)(=O)N1CCOCC1 (stereo unspecified) | -5 | 0 | 0 | 1 | 11*
COc1ccccc1CNC(=O)C[C@@H]1CC[C@H]2[C@@H](COC[C@@H](O)CN2Cc2cccc(-c3ccncc3)c2)O1 | -3 | 0 | 0 | 1 | 2
COc1cccc(/C=C2/NC(=O)NC2=O)c1OCC(=O)Nc1ccccc1 | 8 | 0 | 43* | -1 | 1
COc1cccc2cc(C(=O)NCCN3CCOCC3)c(=O)oc12 | 6 | 0 | 0 | 0 | 9.6*
C[C@@H]1CN([C@H](C)CO)C(=O)c2cccc(NC(=O)Nc3ccc4c(c3)OCO4)c2O[C@@H]1CN(C)Cc1ccc(C(F)(F)F)cc1 | 36* | 1 | -1 | 1 | -2
NC(=O)CC(NC(=O)c1cccc(Br)c1)c1ccc(NCC2CC2)c([N+](=O)[O-])c1 (stereo unspecified) | -9 | 0 | 0 | 2 | -3
O=C(N[C@H]1CC[C@H](CCNS(=O)(=O)c2ccc(F)cc2)O[C@H]1CO)c1cnccn1 | -2 | -1 | -1 | 1 | 3
C[C@H]1CN([C@@H](C)CO)C(=O)c2cc(NS(=O)(=O)c3cn(C)cn3)ccc2O[C@@H]1CN(C)Cc1ccc(C(=O)Nc2ccccc2N)cc1 | -1 | . | 0 | 2 | -4
C[C@@H]1CN([C@H](C)CO)C(=O)c2cc(C#Cc3cccnc3)cnc2O[C@@H]1CN(C)C(=O)CN(C)C | 35* | 0 | 0 | 2 | 1
CO[C@H]1CN(C)C(=O)c2cc(NC(=O)c3cc(C)on3)ccc2OC[C@@H](C)N(C)C[C@H]1C | -6 | 0 | 0 | 0 | -1
O=C(CN(Cc1ccccc1)S(=O)(=O)c1ccc(F)cc1)NCc1cccnc1 | 5 | . | 0 | 2 | 9.0*
O=C(CCCn1cc([N+](=O)[O-])cn1)N1CCCCC1 | -1 | 1 | 0 | -1 | 0
O=C1C[C@@H](c2ccc(O)cc2)Oc2cc(O)cc(O)c21 | 103* | 0 | 0 | -2 | -1
C[C@@H]1CN([C@H](C)CO)C(=O)c2cc(NS(=O)(=O)c3ccccc3)ccc2O[C@@H]1CN(C)C(=O)NC1CCCCC1 | -1 | 117* | 0 | 1 | 3
C[C@H]1CN([C@@H](C)CO)C(=O)c2cccc(NC(=O)Nc3cccc4ccccc34)c2O[C@H]1CN(C)Cc1ccc(-c2ccccc2)cc1 | . | 90* | . | . | 1
CC(C)C(=O)Nc1nnc(S(=O)(=O)N2CCc3ccccc32)s1 | 107* | 1 | 0 | -4 | 1
Cc1ccc(-c2nc(NC(=O)c3cc(C(C)(C)C)nn3C)sc2C)cc1Cl | 55* | 8 | 0 | -8 | 5
O=C(c1ccc2c(c1)OCO2)N1CC[C@@H]2[C@H](CO)Nc3ccc(-c4ccccc4)cc3[C@@H]21 | 23* | 4 | 0 | -1 | -1
CC1C=NC(S(=O)(=O)N2CC[C@@H]3[C@@H](CO)N(C)c4ccc(-c5cccc(F)c5)cc4[C@@H]32)=N1 (stereo partly specified) | 17 | 0 | 0 | 1 | -1
SMILES | DENV2 CPE | E-sel inducer | FGF22 binding | ERAP1 inh | F508del corr
C[C@@H]1CCCCO[C@H](CN(C)C(=O)Nc2ccc(F)cc2)[C@@H](C)CN([C@H](C)CO)C(=O)c2cc(NS(=O)(=O)c3cn(C)cn3)ccc2O1 | -1 | 0 | 0 | -1 | -4
Cc1ccc(S(=O)(=O)N(C)C[C@@H]2Oc3ccc(NC(=O)NC4CCCCC4)cc3C(=O)N([C@H](C)CO)C[C@H]2C)cc1 | -3 | 1 | 0 | 0 | 2
CCOC(=O)C1CCCN(C2=NC(=O)/C(=C/c3ccc(N(C)C)cc3)S2)C1 (stereo unspecified) | 0 | 0 | 1.9* | -2 | 1
OC[C@@H]1[C@@H](c2ccc(-c3ccccc3)cc2)[C@@H]2CN(Cc3ccccn3)CCCCN12 | -5 | 0 | 0 | 0 | 1
COc1cccc(CN2CCCC(CNC(=O)c3ccc(F)cc3)C2)c1OC (stereo unspecified) | . | 0 | 43* | -3 | -5
C[C@H]1CN([C@@H](C)CO)S(=O)(=O)c2ccc(-c3ccccc3F)cc2O[C@@H]1CN(C)Cc1cccnc1 | 3 | 0 | 0 | 0 | 3
C[C@H]1CN([C@@H](C)CO)C(=O)c2cc(-c3ccc(F)cc3)cnc2O[C@@H]1CN(C)C(=O)NC1CCCC1 | 0 | 0 | 0 | -1 | 0
CS(=O)(=O)c1ccc2nc(NC(=O)CCN3C(=O)c4ccccc4C3=O)sc2c1 | -8 | 0 | 43* | -4 | -2
O=C(CCC1CCCN(C(=O)c2ccc3c(c2)OCO3)C1)NCc1ccc(F)c(F)c1 (stereo unspecified) | 3 | 0 | 43* | 1 | 1
COc1ccc(S(=O)(=O)Nc2ccc3c(c2)C(=O)N([C@@H](C)CO)C[C@H](C)[C@H](CN(C)Cc2ccc(Cl)c(Cl)c2)O3)cc1 | 4 | -10 | -1 | 2 | 2
C[C@H](CO)N1C[C@H](C)[C@@H](CN(C)C(=O)c2ccc3c(c2)OCO3)Oc2ncc(C3=CCCC3)cc2C1=O | 3 | 0 | 0 | -1 | -5
CCN(CC)S(=O)(=O)c1ccc(/C=C/C(=O)OCC(=O)Nc2ccc(S(N)(=O)=O)cc2)cc1 | 6 | . | 0 | 3 | .
CO[C@@H]1CN(C)C(=O)c2cc(NC(=O)C3CC3)ccc2OC[C@H](C)N(C(=O)c2cnccn2)C[C@H]1C | -3 | 0 | 0 | 1 | 0
O=C(NC1CCCCC1)N1CC(=O)N2[C@H](C1)[C@H](c1ccc(-c3cccc(F)c3)cc1)[C@@H]2CO | 3 | 0 | 0 | 0 | 0
CC(=O)NC(C)c1nc2ccccc2n1CC(=O)N1C(C)CCCC1C (stereo unspecified) | 13 | . | 44* | 1 | -2
CC1(c2nnnn2Cc2ccccc2)CCC(=O)N1CCCn1ccnc1 (stereo unspecified) | 26* | -5 | 0 | . | 1
Cc1cc(OC(=O)c2c(C)cc(OC(=O)c3c(C)cc(O)cc3O)cc2O)cc(O)c1C(=O)O | 6 | . | 1.9* | 0 | -3
COC(=O)[C@]12CCCCC=C1N(CCC1=CCCCC1)C(=O)[C@H](CC(=O)NCc1cccc(C(F)(F)F)c1)C2 | 51* | 0 | 0 | 0 | 1
C[C@@H]1CC[C@]2(O[C@H](CCO)C[C@H](O)[C@H]2O)O1 | 39* | 0 | 0 | 2 | 0

Source: PubChem BioAssay
